# Data: the M2OR odorant receptor database
# Biological target: T1, OR1A2 (Homo sapiens) (UniProt Q9Y585)
# T1 sequence (whole entry): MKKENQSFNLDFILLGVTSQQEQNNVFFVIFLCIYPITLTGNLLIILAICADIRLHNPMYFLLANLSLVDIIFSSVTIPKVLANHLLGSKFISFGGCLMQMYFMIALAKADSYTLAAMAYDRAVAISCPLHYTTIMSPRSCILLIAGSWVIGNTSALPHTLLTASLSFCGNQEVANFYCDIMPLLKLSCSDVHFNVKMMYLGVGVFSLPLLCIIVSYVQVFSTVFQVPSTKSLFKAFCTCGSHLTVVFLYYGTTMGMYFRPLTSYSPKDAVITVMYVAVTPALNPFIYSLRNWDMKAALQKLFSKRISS
# Conditions: stereoisomer not certain
# Outline: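 Whether a receptor–molecule pair is responsive (active) rests on the original authors' judgment that its measured signal was statistically different from baseline. Pairs without that judgment are non-responsive (inactive). Sources used varied assay methods, commonly transient luciferase assays in mammalian cell lines.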
# 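Note: active if original authors judged signal statistically different from baseline.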
row,SMILES,odorant receptor agonist call
1,CCc1ncc(C)nc1CC,inactive
2,CC1CCCCCCCCCCCCC(=O)C1 (stereo unspecified),inactive
3,CCCCCC=CCCC=O,active
4,CC1CCC(C(C)C)C(=O)C1 (stereo unspecified),inactive
5,COc1ccccc1,inactive
6,CCCCC(S)C(C)CO (stereo unspecified),active
7,C=CC(C)(O)CCC=C(C)CCC=C(C)C (stereo unspecified),active
8,CCCC(C)C=O (stereo unspecified),inactive
9,CCCCCCC(=O)[O-].[H+],inactive
10,CCCCCCCC(=O)[O-].[H+],inactive
11,C=CC(=O)CCCCC,active
12,CCCCCCCC=CC=CC=O,inactive
13,C=C(C)C1CC=C(C)CC1 (stereo unspecified),active
14,CC(C)=CCCC(C)=CC#N,inactive
15,CCCCC(=O)O,inactive
16,C1CCNC1,inactive
17,CC=CC(=O)C1=C(C)C=CCC1(C)C,inactive
18,CCCCCCCO,inactive

row,SMILES,odorant receptor agonist call
1,CCc1cnccn1,inactive
2,CSCCCO,inactive
3,CCC=CCCC=CC=O,inactive
4,O=C([O-])CCC(=O)[O-].[H+].[H+],inactive
5,CCCCCC=CC=CC=O,active
6,CCC(S)C(C)CO (stereo unspecified),inactive
7,CCc1nccnc1CC,inactive
8,Cc1cnccn1,inactive
9,CSCCC=O,inactive
10,C=CC(C)=CCC=C(C)CCC=C(C)C,inactive
11,COc1nccnc1C(C)C,inactive
12,CCCCCCCCC(=O)O,inactive
13,CC=CC(=O)C1=C(C)CCCC1(C)C,inactive
14,C=CC(=O)CC,inactive
15,CCCCC=CC=CC=O,inactive
16,CCC(C)c1nccnc1OC (stereo unspecified),inactive
17,C=CC(O)CCCCC (stereo unspecified),inactive
18,CCC=CCCCCCC=O,active
